For experiment [1], the system named is Tumor Cell line. As to the kind of experiment: In vitro inhibition of cell growth. Format: functional, Homo sapiens.
For experiment [2], the system named is Tumor Cell line. As to the kind of experiment: Concentration which reduces cell growth to level at the start of the experiment was reported as the mean graph medium for all the cell lines tested in vitro conditions. Format: functional, Homo sapiens. In a few lines:
(§1)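 NCI in vitro screen covering about 60 human cell lines from eight solid tumour types and leukaemia. Results were derived from dose-response curves. TGI is the concentration that holds cell growth at the level present at the start of the experiment. Values are given as log molar concentration. The mean graph midpoint (MG-MID) is the average across all cell lines tested, with a range of TGI values.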

For experiment [3], the system named is BT-549. As to the kind of experiment: In vitro tumor cell growth inhibition was reported as the concentration that reduces BT-549 breast cancer cell growth to 50% of level at the start experiment. Format: functional. Conditions: Homo sapiens, read-out: Log LC50 (the source's name) (converted). In a few lines:
(§2)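 Tested in the NCI in vitro anticancer screen, which covers about 60 human cell lines from eight solid-tumour types and leukaemia. Values were read from dose-response curves as log molar concentration. The endpoint is the concentration that reduces cell growth to 50% of the level at the start of the experiment (LC50).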

Experiment [4] has as its system Hs-578T. As to the kind of experiment: In vitro tumor cell growth inhibition was reported as the concentration that reduces HS 578T breast cancer cell growth to 50% of level at the start experiment. Format: functional. Conditions: Homo sapiens, read-out: Log LC50 (the source's name) (converted). In a few lines: as §2
Experiment [5] relates to M14. As to the kind of experiment: In vitro tumor cell growth inhibition was reported as the concentration that reduces M14 melanoma cell growth to 50% of level at the start experiment. Format: functional. Conditions: Homo sapiens, read-out: Log LC50 (the source's name) (converted). A digest of the protocol:
as §2

Experiment [6] has as its system MCF7. As to the kind of experiment: In vitro tumor cell growth inhibition was reported as the concentration that reduces MCF-7 breast cancer cell growth to level at the start experiment. Format: functional, Homo sapiens. In a few lines:
as §1

Experiment [7] has as its system MCF7. As to the kind of experiment: In vitro tumor cell growth inhibition was reported as the concentration that reduces MCF-7 breast cancer cell growth to 50% of level at the start experiment. Format: functional. Conditions: Homo sapiens, read-out: Log LC50 (the source's name) (converted). A digest of the protocol:
as §2

Experiment [8] deals with LOX IMVI. As to the kind of experiment: In vitro tumor cell growth inhibition was reported as the concentration that reduces LOXIMVI melanoma cell growth to level at the start experiment. Format: functional, Homo sapiens. In a few lines:
as §1

For experiment [9], the system named is LOX IMVI. As to the kind of experiment: In vitro tumor cell growth inhibition was reported as the concentration that reduces LOXIMVI melanoma cell growth to 50% of level at the start experiment. Format: functional. Conditions: Homo sapiens, read-out: Log LC50 (the source's name) (converted). In a few lines:
as §2

For experiment [10], the system named is MDA-MB-231. As to the kind of experiment: In vitro tumor cell growth inhibition was reported as the concentration that reduces MDA-MB-231/ATCC breast cancer cell growth to level at the start experiment. Format: functional, Homo sapiens. A digest of the protocol: as §1
In experiment [11] the test system is MDA-MB-231. As to the kind of experiment: In vitro tumor cell growth inhibition was reported as the concentration that reduces MDA-MB-231/ATCC breast cancer cell growth to 50% of level at the start experiment.. Format: functional. Conditions: Homo sapiens, read-out: Log LC50 (the source's name) (converted). A digest of the protocol: as §2
The test system of experiment [12] is MDA-N. As to the kind of experiment: In vitro tumor cell growth inhibition was reported as the concentration that reduces MDA-N breast cancer cell growth to level at the start experiment. Format: functional, Homo sapiens. In a few lines: as §1
The test system of experiment [13] is MDA-N. As to the kind of experiment: In vitro tumor cell growth inhibition was reported as the concentration that reduces MDA-N breast cancer cell growth to 50% of level at the start experiment. Format: functional. Conditions: Homo sapiens, read-out: Log LC50 (the source's name) (converted). In a few lines:
as §2

Experiment [14] deals with MDA-MB-435. As to the kind of experiment: In vitro tumor cell growth inhibition was reported as the concentration that reduces MDA-MB-435 breast cancer cell growth to level at the start experiment. Format: functional, Homo sapiens. In a few lines: as §1
In experiment [15] the test system is MDA-MB-435. As to the kind of experiment: In vitro tumor cell growth inhibition was reported as the concentration that reduces MDA-MB-435 breast cancer cell growth to 50% of level at the start experiment. Conditions: Homo sapiens, read-out: Log LC50 (the source's name) (converted). Format: functional. A digest of the protocol: as §2
Experiment [16] relates to Malme-3M. As to the kind of experiment: In vitro tumor cell growth inhibition was reported as the concentration that reduces MALME-3M melanoma cell growth to level at the start experiment. Format: functional, Homo sapiens. A digest of the protocol: as §1
Experiment [17] relates to Malme-3M. As to the kind of experiment: In vitro tumor cell growth inhibition was reported as the concentration that reduces MALME-3M melanoma cell growth to 50% of level at the start experiment. Format: functional. Conditions: Homo sapiens, read-out: Log LC50 (the source's name) (converted). In a few lines: as §2
In experiment [18] the test system is SK-MEL-2. As to the kind of experiment: In vitro tumor cell growth inhibition was reported as the concentration that reduces SK-MEL-2 melanoma cell growth to 50% of level at the start experiment. Format: functional. Conditions: Homo sapiens, read-out: Log LC50 (the source's name) (converted). In a few lines:
as §2

The subject of experiment [19] is SK-MEL-5. As to the kind of experiment: In vitro tumor cell growth inhibition was reported as the concentration that reduces SK-MEL-5 melanoma cell growth to level at the start experiment. Format: functional, Homo sapiens. In a few lines:
as §1

For experiment [20], the system named is SK-MEL-5. As to the kind of experiment: In vitro tumor cell growth inhibition was reported as the concentration that reduces SK-MEL-5 melanoma cell growth to 50% of level at the start experiment. Format: functional. Conditions: Homo sapiens, read-out: Log LC50 (the source's name) (converted). A digest of the protocol:
as §2

Experiment [21] deals with T47D. As to the kind of experiment: In vitro tumor cell growth inhibition was reported as the concentration that reduces T-47D breast cancer cell growth to level at the start experiment. Format: functional, Homo sapiens. In a few lines: as §1
Experiment [22] has as its system T47D. As to the kind of experiment: In vitro tumor cell growth inhibition was reported as the concentration that reduces T-47D breast cancer cell growth to 50% of level at the start experiment. Format: functional. Conditions: Homo sapiens, read-out: Log LC50 (the source's name) (converted). In a few lines:
as §2

Experiment [23] has as its system BT-549. As to the kind of experiment: In vitro tumor cell growth inhibition was reported as the concentration that reduces BT-549 breast cancer cell growth to level at the start experiment. Format: functional, Homo sapiens. A digest of the protocol: as §1
Experiment [24] has as its system Hs-578T. As to the kind of experiment: In vitro tumor cell growth inhibition was reported as the concentration that reduces HS 578T breast cancer cell growth to level at the start experiment. Format: functional, Homo sapiens. In a few lines:
as §1

The test system of experiment [25] is M14. As to the kind of experiment: In vitro tumor cell growth inhibition was reported as the concentration that reduces M14 melanoma cell growth to level at the start experiment. Format: functional, Homo sapiens. In a few lines: as §1
Experiment [26] concerns SK-MEL-2. As to the kind of experiment: In vitro tumor cell growth inhibition was reported as the concentration that reduces SK-MEL-2 melanoma cell growth to level at the start experiment. Format: functional, Homo sapiens. In a few lines: as §1

Some results are limits rather than exact numbers.

The molecule `Cc1nc2c(o1)/C(=N\c1ccccc1)c1ccccc1/C2=N/c1ccccc1` registered a Range in the experiment on Tumor Cell line [1] of 0.49. The Log concentration in the experiment on Tumor Cell line [2] is given as -4.02.
For the molecule `Cc1nc2c(o1)C(=O)c1ccccc1/C2=N/c1ccccc1`, the CC50 in the experiment on BT-549 [3] was 6.31 µM; in the experiment on Hs-578T [4] it was above 100 µM; in the experiment on M14 [5], 3.98 µM; in the experiment on MCF7 [7], above 100 µM; with LOX IMVI [9], 6.31 µM; in the experiment on MDA-MB-231 [11], above 100 µM. Also, the CC50 in the experiment with MDA-N [13] was 3.16 µM; in the experiment on MDA-MB-435 [15] it was 3.16 µM; in the experiment on Malme-3M [17], 5.01 µM; with SK-MEL-2 [18], 6.31 µM; in the experiment with SK-MEL-5 [20], 5.01 µM; with T47D [22], above 100 µM. The molecule also showed a Range in the experiment on Tumor Cell line [1] of 2.02. Also, the Log concentration with Tumor Cell line [2] is recorded as -5.13; with MCF7 [6], -5.3; with LOX IMVI [8], -5.6; with MDA-MB-231 [10] it was -4.7; in the experiment with MDA-N [12], -6; with MDA-MB-435 [14] it was -6. The Log concentration in the experiment on Malme-3M [16] is given as -5.6; in the experiment with SK-MEL-5 [19], -5.6; in the experiment with T47D [21], -5.1; with BT-549 [23] it was -5.5; in the experiment on Hs-578T [24], -5.3; in the experiment with M14 [25], -5.9. In addition, the Log concentration with SK-MEL-2 [26] is listed as -5.6.
In the experiment with Tumor Cell line [1], `Cc1nc2c(o1)/C(=N\c1ccccc1)c1ccccc1C2=O` registered a Range of 1.44. In addition, the Log concentration with Tumor Cell line [2] was -4.62.
